From paper PMC12009964 (Scientific Reports, 2025)

Assays:
[1] = test system: ERK1/2; test: Z'-LYTE Kinase Assay, Ser/Thr 3 peptide; format: biochemical, human; conditions: 1.25, 2.5, 5, and 10 µM
How it was run: (§1)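 Coupled-enzyme, antibody-free fluorescence kinase assay on HeLa cell lysates (10–100 µg per well). Substrates: Ser/Thr 4 peptide for ERK5, Ser/Thr 3 peptide for ERK1/2. Test compound at 1.25, 2.5, 5 and 10 µM. Coumarin (Ex 400/Em 445 nm) and fluorescein (Ex 400/Em 520 nm) emissions read on a plate reader.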

[2] = test system: PCNA expression in Hela cells; test: PCNA mRNA expression by quantitative RT-PCR; format: cell-based, human; conditions: for inhibition rate of the expression of PCNA: Hela cells, qRT-PCR, 5 μM as printed in abstract; for inhibition at 10 µM: Homo sapiens, HeLa, read-out: Inhibition of PCNA expression
[3] = test system: Hela cells; test: Annexin V/Propidium iodide flow cytometry; format: cell-based, human; conditions: 5 µM, 24 h
How it was run: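 Apoptosis assay: HeLa cells (5 × 10^5) seeded in 6-well plates for 24 h, serum-starved 20 h, then exposed to test compound for 24 h (1, 2.5 or 5 µM in methods). Annexin V-FITC/PI kit staining, flow cytometry. Quadrants: lower right early apoptotic, upper right late apoptotic, upper left necrotic. Mean ± SD of three independent experiments.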

[4] = test system: AP-1 reporter in HeLa cells; test: ERK5-driven AP-1 reporter assay; format: cell-based, human; conditions: 5 µM
How it was run: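 HeLa cells (2 × 10^5 per well, 6-well) transiently lipofected with an AP-1-luc reporter vector carrying six AP-1 response elements. After transfection, cells received 5 µM test compound. AP-1 mRNA measured by RT-PCR (TRIzol RNA, reverse transcription, duplicate real-time reactions), with GAPDH as normaliser and the 2−∆∆Cq method.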

[5] = test system: Hela cells; test: DAPI staining assay; format: cell-based, human; conditions: 5 µM, 24 h, compared to DMSO
How it was run: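 HeLa cells (5 × 10^3) seeded in 24-well plates for 24 h, treated 24 h with test compound (1, 2.5 or 5 µM in methods). Fixed in 4% paraformaldehyde 10 min, washed, stained with 300 nM DAPI 15 min in the dark. Nuclear morphology of apoptotic cells examined by fluorescence microscopy.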

[6] = target: ERK5 (Homo sapiens, UniProt Q13164); test: Z'-LYTE Kinase Assay, Ser/Thr 4 peptide; format: biochemical; conditions: read-out: IC50 against ERK5 (Z'-LYTE kinase assay)
ERK5, sequence (Q13164 2-816): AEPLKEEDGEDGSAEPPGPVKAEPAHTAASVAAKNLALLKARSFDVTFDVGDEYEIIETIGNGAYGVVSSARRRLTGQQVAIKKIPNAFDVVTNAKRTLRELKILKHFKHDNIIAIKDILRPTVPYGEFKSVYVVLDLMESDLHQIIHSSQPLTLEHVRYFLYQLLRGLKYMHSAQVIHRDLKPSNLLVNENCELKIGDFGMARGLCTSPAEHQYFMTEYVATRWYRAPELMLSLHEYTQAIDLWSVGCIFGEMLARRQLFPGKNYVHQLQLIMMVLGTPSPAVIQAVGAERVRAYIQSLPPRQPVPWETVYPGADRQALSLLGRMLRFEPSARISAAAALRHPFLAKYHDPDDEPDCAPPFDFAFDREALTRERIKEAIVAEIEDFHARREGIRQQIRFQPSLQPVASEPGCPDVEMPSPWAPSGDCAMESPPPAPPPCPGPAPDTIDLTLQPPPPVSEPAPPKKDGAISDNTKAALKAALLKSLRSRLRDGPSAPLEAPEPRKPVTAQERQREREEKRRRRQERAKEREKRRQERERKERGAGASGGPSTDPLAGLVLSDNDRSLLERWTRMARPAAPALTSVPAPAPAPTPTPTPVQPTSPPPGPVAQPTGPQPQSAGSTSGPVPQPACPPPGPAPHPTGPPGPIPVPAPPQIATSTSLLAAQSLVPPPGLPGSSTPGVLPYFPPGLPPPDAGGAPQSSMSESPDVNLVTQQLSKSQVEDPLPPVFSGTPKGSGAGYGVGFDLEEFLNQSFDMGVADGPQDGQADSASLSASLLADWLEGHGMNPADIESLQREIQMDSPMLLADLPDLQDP
How it was run: as §1

| SMILES | effect on ERK1/2 kinase activity [1] | inhibition rate of the expression of PCNA [2] [%] | increase of late apoptotic events compared with DMSO [3] [%] | expression of AP-1 [4] | apoptosis by DAPI staining [5] | IC50 [6] [µM] | inhibition at 10 µM [2] [%] |
| --- | --- | --- | --- | --- | --- | --- | --- |
| CC(C)CCOc1cc(C[n+]2c(C(C)C)n(CCC(C)C)c3ccccc32)c(OCCC(C)C)c2ccccc12.[Br-] [4e, 3-((1,4-bis(isopentyloxy)naphthalen-2-yl)methyl)−1-isoamyl-2-isopropyl-1H-benzo[d]imidazol-3-ium bromide] | did not inhibit ERK1/2 kinase activity | 61.1 | 10.8 | significantly decreased | triggered apoptosis | 5.1 |  |
| COC(C)c1n(CCC(C)C)c2ccccc2[n+]1Cc1cc(OCCC(C)C)c2ccccc2c1OCCC(C)C (stereo not drawn) [4j, 3-((1,4-Bis(isoamyloxy)naphthalen-2-yl)methyl)−1-isoamyl-2-(1-methoxyethyl)−1H-benzo[d]imidazol-3-ium bromide] |  |  |  |  |  |  | 57.4 |
| Cc1cc2c(cc1C)[n+](Cc1cc(OCCC(C)C)c3ccccc3c1OCCC(C)C)cn2CCC(C)C.[Br-] [4k, 3-((1,4-Bis(isoamyloxy)naphthalen-2-yl)methyl)−1-isoamyl-5,6-dimethyl-1H-benzo[d]imidazol-3-ium bromide] | did not inhibit ERK1/2 kinase activity | 70.2 | 14 | significantly decreased | triggered apoptosis | 9 | 70.2 |
| CC(C)CCOc1cc(C[n+]2cn(CCC(C)C)c3cc(Br)c(Br)cc32)c(OCCC(C)C)c2ccccc12 [4m, 3-((1,4-Bis(isoamyloxy)naphthalen-2-yl)methyl)−5,6-dibromo-1-isoamyl-1H-benzo[d]imidazol-3-ium bromide] |  |  |  |  |  |  | 57 |
